Bioassay records: PubChem, several laboratories
In the library only some 3.9% were active in any assay of this set; here they are far more common.
CRFBP-R2 block – antagonists of CRF-binding protein/CRF-R2 receptor complex. HEK293 CRF-R2/CRF-BP, CRF-induced calcium fluorescence. inhibition, % at 11.8 µM. hit rate 0.59% among 350,000. AID 588475;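 active = inhibition of the ligand-induced calcium signal above about 50% at the single tested concentration, limit read from the data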
ANO1 activ – activates or potentiates the mouse TMEM16A chloride channel; Q8BHY3; HEK293 TMEM16A/YFP-H148Q/I152L, iodide quench fluorescence; hits give low values; B-score at 10 µM; hit rate 0.3% among 340,000; AID 623877;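 active = fluorescence-ratio B-score plate-corrected deviation score at least 3 library SD below zero, with starting fluorescence score within 5 deviations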;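 also: channel opened by trigger with iodide after compound preincubation; score built on the fluorescence ratio of max minus min over baseline; more negative score means more quench and so TMEM16A activation or potentiation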
CRFR2-BP ag – agonists of human CRF-binding protein/CRF-R2 receptor complex; AID 588473; activation, % at 13.2 µM; HEK293 CRF-R2/CRF-BP, calcium dye fluorescence (FLIPR); percent of saturating CRF peptide response; hit rate 0.46% among 350,000;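 active = activation of at least 50%, plus an integration ratio under a set limit after plate pattern correction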;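 also: plate controls were neutral control wells without compound for no effect and CRF at EC100 for full effect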
TAAR1 agonist – agonists of human TAAR1. hit rate 0.99% among 360,000. CHO RD-HGA16 TAAR1, Fluo-8 calcium fluorescence; vehicle wells 0%, saturating PEA agonist 100%. activation, % at 3 µM. Q96RJ0. AID 624467;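 active = activation above the mean activation of all test compounds in the run plus 3 SD, cut at about 38% in these data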
Target sequence (Q96RJ0 whole entry, looked up): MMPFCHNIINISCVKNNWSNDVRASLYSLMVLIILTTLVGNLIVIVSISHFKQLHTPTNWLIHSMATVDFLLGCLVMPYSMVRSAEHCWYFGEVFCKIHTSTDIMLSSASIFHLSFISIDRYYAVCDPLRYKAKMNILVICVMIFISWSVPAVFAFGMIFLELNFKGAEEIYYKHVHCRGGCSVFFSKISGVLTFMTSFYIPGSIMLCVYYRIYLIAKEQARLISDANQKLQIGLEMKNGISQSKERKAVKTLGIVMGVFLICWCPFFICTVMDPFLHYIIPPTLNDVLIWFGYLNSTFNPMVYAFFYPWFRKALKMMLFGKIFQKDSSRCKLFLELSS
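System: CHO-derived RD-HGA16 cells with stable Gα16 and human TAAR1. Times: 17-24 h plating, Fluo-8 75 min 37 °C, 30 min RT. Measured by: calcium-sensitive Fluo-8 signal, excitation 470-495, emission 515-575 nm. Read-out basis: % activation relative to PEA EC100 response. Control set: DMSO and PEA EC100. Repeats: no replicates (n 1).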
ANO1 block – mouse TMEM16A channel inhibition, primary screen | Q8BHY3 | normalized B-score (activity score, 25-100; higher = stronger inhibition) at 10 µM | HEK293 TMEM16A/YFP iodide influx fluorescence, ionomycin | hit rate 1.2% among 310,000 | AID 588511;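 active = ratio plate-corrected score three or more library SD toward inhibition, starting fluorescence score within five deviations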;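 also: score derived from kinetic fluorescence span divided by baseline fluorescence per well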
TAAR1 antagonist – human TAAR1 antagonism. Q96RJ0. CHO RD-HGA16 TAAR1, Fluo-8 calcium fluorescence, antagonist. inhibition, % at 3 µM. hit rate 1.5% among 360,000. AID 624466;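 active = inhibition above a per-plate cutoff, the mean inhibition of test compounds on that plate plus 3 SD, cut at about 49% in these data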;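 also: 0% = DMSO plus EC80 beta-PEA response and 100% = DMSO alone without agonist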
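Material: RD-HGA16 CHO cells with stable hTAAR1 and Gα16; Dosing: single nominal final test compound concentration of 3 µM; Schedule: seeding 17-24 h prior, 75-min 37 °C, 30-min RT dye loading; Detection: kinetic Fluo-8 calcium fluorescence measurement; Measure: % inhibition from peak post-agonist over basal fluorescence ratio; Benchmarks: vehicle and agonist controls.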
TAAR1 nonsel count – nonselective antagonist in TAAR1 antagonist counter-screen; shares compounds with TAAR1 antagonist; counterscreen cell line, calcium fluorescence, antagonist mode; inhibition, % at 3 µM; hit rate 77% among 2,400; AID 651780; in the data active = inhibition above about 22%;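 also: CHO-Ga16 host cells stimulated with ATP at an EC80 level; 0% = agonist EC80 plus vehicle and 100% = vehicle without agonist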
TAAR1 antag conf – human TAAR1 antagonism, confirmed. shares compounds with TAAR1 antagonist. hit rate 40% among 2,400. inhibition, % at 3 µM. TAAR1-expressing cells, fluorescence antagonist read-out; in the data active = inhibition above about 49%;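 also: CHO-Ga16 host cells challenged with agonist PEA near its EC80; 0% = agonist at EC80 plus vehicle and 100% = vehicle with no agonist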
Ga16 nonsel ag – nonselective Ga16 agonist in TAAR1 antagonist counter-screen | shares compounds with TAAR1 antagonist | Ga16-expressing cells, calcium fluorescence, agonist counterscreen | activation, % at 3 µM | hit rate 18% among 2,400 | AID 651953; in the data active = activation above about 12%;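 also: 0% = vehicle wells and 100% = saturating stimulus response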
TAAR1 ag counter – TAAR1 agonism, antagonist counter-screen; shares compounds with TAAR1 antagonist; hTAAR1 cell line, fluorescence activation, agonist mode; activation, % at 3 µM; hit rate 2% among 2,400; in the data active = activation above about 37%;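 also: CHO cells stably expressing TAAR1 with calcium dye readout; 0% = DMSO vehicle and 100% = full agonist response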
An asterisk follows results filed as active; i = inactive; . = no result shown.

SMILES	CRFBP-R2 block	ANO1 activ	CRFR2-BP ag	TAAR1 agonist	ANO1 block	TAAR1 antagonist	TAAR1 nonsel count	TAAR1 antag conf	Ga16 nonsel ag	TAAR1 ag counter
N#CCOc1ccccc1CNC[C@H]1O[C@@H](n2cnc3c(=O)[nH]c(N)nc32)[C@H](O)[C@@H]1O	.	.	.	5	.	-18	.	.	.	.
COc1cccc2sc3ccc(C#CC4(O)CCCCC4)cc3c(=O)c12	-14	i	0	16	i	60*	22*	31	6	4
COc1cc(CNC2CCCCCC2)cc(OC)c1O	-5	i	0	4	i	-2	.	.	.	.
COc1ccc(-c2cn(Cc3ccc([N+](=O)[O-])cc3)nn2)cc1	12	i	-6	11	i	13	.	.	.	.
O=C(Nc1cccc(S(=O)(=O)N2CCCCCC2)c1)c1cncc(Br)c1	-15	i	0	10	.	61*	37*	53*	11	15
O=C(CSc1nc2[nH]ncc2c(=O)n1-c1ccccc1)NCCc1ccccc1	3	i	0	7	i	-17	.	.	.	.
COc1ccccc1OCCn1cc(C#N)c2ccccc21	6	i	-1	0	i	3	.	.	.	.
COc1ccc(Nc2ncc(C(=O)N3CCN(Cc4ccccc4)CC3)c3ccccc23)cc1	-30	i	4	18	i	67*	33*	51*	14*	13
Cc1c(C(=O)N2CCN(c3ccc(F)cc3)CC2)sc2ncnc(N3CCN(c4ccccn4)CC3)c12	6	i	-2	10	i	70*	29*	47	9	8
CCC(C)(C)NC(=O)CN(C(=O)C(=O)Nc1ccc2c(c1)OCCO2)C1CC1	2	i	0	-3	i	7	.	.	.	.
O=C(Cc1cccc(NC(=O)C2CCCN(C(=O)C3CCCCC3)C2)c1)Nc1cccc(C(=O)N2CCOCC2)c1 (stereo unspecified)	0	.	-1	0	.	-17	.	.	.	.
CC(C)CCNC(=O)C(c1ccc(O)cc1)N(Cc1cccs1)C(=O)C1COc2ccccc2O1 (stereo unspecified)	26	i	0	5	i	57*	27*	54*	4	1
O=C(Nc1cccc(NC(=O)c2ccc(-c3cccc(Br)c3)o2)c1)c1ccco1	-5	i	-1	16	i	52*	25*	48	8	5
C[C@@H]1CN([C@@H](C)CO)S(=O)(=O)c2ccc(Br)cc2O[C@@H]1CN(C)Cc1ccc2c(c1)OCO2	.	.	.	1	.	9	.	.	.	.
Cc1nnc(SCC(=O)Nc2cccc(Cl)c2)n1CC1CCCO1 (stereo unspecified)	1	i	-1	-1	i	4	.	.	.	.
COc1ccc(C=NNc2ccc([N+](=O)[O-])cc2S(=O)(=O)Nc2ccccc2C(=O)O)cc1OC	39	i	1	2	.	-22	.	.	.	.
CC(=O)N1CCOc2ccc(S(=O)(=O)Nc3cccc(C)c3)cc21	2	i	-1	4	i	-8	.	.	.	.
Cc1ccc(-c2nc(N/N=C/c3ccncc3)c3ccccc3n2)cc1	-50	i	-2	11	i	57*	27*	44	4	1
Cc1nn(C)cc1C(C(=O)NC1CCCCC1)N(C(=O)Cc1cccs1)c1ccc(Cl)cc1 (stereo unspecified)	-56	i	58*	29	i	61*	30*	53*	13*	23
COc1ccc([C@H]2[C@H]3C=CC[C@@H](C)[C@@H]3C(=O)N2Cc2ccccc2)cc1Cl	1	i	0	0	i	12	.	.	.	.
Cc1ccc(S(=O)(=O)NC(CC(C)C)C(=O)Oc2ccc3c4c(c(=O)oc3c2)CCC4)cc1 (stereo unspecified)	-34	i	3	10	i	67*	26*	45	6	4
O=C(Nc1ccncc1)c1cc2ccccc2cc1O	13	i	16	24	i	26	.	.	.	.
NC(Cc1ccccc1)c1csc(Nc2ccc(C(=O)NCCCO)cn2)n1 (stereo unspecified)	.	.	.	7	.	-14	.	.	.	.
COc1ccc(-c2noc(CCC(=O)N3CCN(c4ccccc4C(F)(F)F)CC3)n2)cc1	9	.	2	5	.	65*	28*	48	11	15
CSc1ccc(CN(C)C(=O)C(Cc2ccccc2)NC(=O)c2ccccc2)cc1 (stereo unspecified)	25	i	-1	9	i	82*	34*	57*	10	10
SMILES	CRFBP-R2 block	ANO1 activ	CRFR2-BP ag	TAAR1 agonist	ANO1 block	TAAR1 antagonist	TAAR1 nonsel count	TAAR1 antag conf	Ga16 nonsel ag	TAAR1 ag counter
Cc1cccc(N2CCN(C(=O)c3ccc4c(c3)OCCO4)CC2)c1C	-2	i	-4	6	i	-35	.	.	.	.
C=CC[C@@H](CC(=O)N[C@@H](CO)Cc1ccccc1)C(=O)NC[C@H](OC(=O)[C@@H](CC=C)Cc1ccc(F)cc1)c1ccccc1	3	i	0	20	.	63*	32*	54*	10	11
Cc1ccc(-c2[nH]ncc2/C=N/n2c(COc3ccccc3)nc3ccccc3c2=O)cc1	5	i	3	10	i	66*	33*	53*	7	7
O=C(NCC1CCCO1)c1cc2c([nH]c3ccccc32)c(-c2cccc(Br)c2)n1 (stereo unspecified)	-3	i	-1	2	i	75*	34*	58*	5	7
Cc1ccc(-c2nc(C(=O)NCC3CCCO3)cc3c2[nH]c2ccccc23)cc1 (stereo unspecified)	-17	i	-1	4	i	76*	35*	55*	5	1
CC(C)(C)OC(=O)C[C@@H]1C/C=C\C[C@H](CC(=O)N[C@H](CO)Cc2ccccc2)C(=O)N[C@@H](Cc2ccccc2)COC1=O	3	i	0	17	.	59*	28*	40	5	1
